An excerpt weighted towards active compounds, which were near 5.1% of everything screened.
STAT1 act: STAT1 signaling activators, primary screen, cell-based, HTS, luciferase reporter. NIH 3T3 STAT1-luciferase reporter, IFN-gamma, luminescence; 100% = IFN-gamma alone, no compound. activation (% of control), % at 5.5 µM. 200,000 tested, 2.6% active;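 active = activation above the screen-wide mean activation plus 3 SD, cut at about 130% in these data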;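 also: raw ratio to IFN-gamma control signal so 100% means no change and 0% no light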
STAT3 inh: IL-6 driven STAT3 reporter inhibitors, primary screen, U3A cells, luciferase, luminescence, MLSCN library; 190,000 tested, 0.89% active; IL-6 STAT3-luciferase reporter; host cell line lacks STAT1; inhibition, % at 5.5 µM; AID 862, 2007;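 active = inhibition above the mean inhibition across all screened compounds plus 3 SD, cut at about 44% in these data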;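 also: 0% = DMSO only wells and 100% = 100 µM nifuroxazide control wells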
NF-kB expr up: activators of NF-kB expression in neurons, primary screen, cell-based, HTS. human neuronal cells, NF-kB reporter expression; hits give high values. fold change at 12.5 µM. 190,000 tested, 1.6% active. AID 1239, 2008; in the data active = fold change above about 3.3
APP 5'UTR act: activators of APP 5'UTR luciferase reporter, primary screen, SH-SY5Y cells | SH-SY5Y APP 5'UTR luciferase reporter, luminescence; zero percent = DMSO vehicle wells | activation, % at 2 µM | 190,000 tested, 1% active;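 active = activation above a set limit, based on mean plus 3 SD of controls, cut at about 140% in these data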
STAT3 activator: IL-6 driven STAT3 reporter potentiators, primary screen, U3A cells, luciferase, luminescence, MLSCN library. 190,000 tested, 0.91% active. activation (% of control), % at 5.6 µM. IL-6 STAT3-luciferase reporter; 100% = signal with IL-6 EC80 alone;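 active = activation above the screen-wide mean of compound activation plus 3 SD, cut at about 130% in these data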;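 also: 0% = background luminescence of wells with medium and substrate only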
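Test system: human U3A cells carrying STAT3-luciferase construct; control set: IL-6-only wells as 100% reference; timing: compound pre-incubation 1 h before IL-6, then 6 h stimulation at 37 °C; also added: IL-6 stimulus at 33 ng/mL final; evaluation: % activation versus median of IL-6-stimulated wells; detection: reporter luminescence signal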
STAT1 inh: STAT1 signaling inhibitors, primary screen, cell-based, HTS, luciferase reporter; AID 920, 2007; inhibition, % at 5.5 µM; NIH 3T3 STAT1-luciferase reporter, IFN-gamma, luminescence; 200,000 tested, 0.35% active;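 active = inhibition above a set limit, the mean inhibition across all tested compounds plus 3 SD, cut at about 34% in these data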;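 also: 0% = IFN-gamma with DMSO and 100% = IFN-gamma with 300 µM nifuroxazide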
STAT1 activ conf: STAT1 signaling activators, confirmation, cell-based, HTS, luciferase reporter; shares compounds with STAT1 act; NIH 3T3 STAT1-luciferase reporter, IFN-gamma potentiation, luminescence; 100% = IFN-gamma EC80 alone, no compound; activation (% of control), % at 5.7 µM; 1,200 tested, 97% active;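 active = activation above a set limit carried over from the earlier primary STAT1 screen, cut at about 140% in these data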;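 also: simple ratio to median IFN-gamma plus DMSO wells so 0% means no light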
NFkB act: NF-kB reporter activators, TNF-alpha stimulated, counter-screen for STAT1 activator project, cell-based, HEK293T, luciferase luminescence; shares compounds with STAT1 act; 1,200 tested, 43% active; 100% = TNF-alpha with vehicle only; activation (% of control), % at 5.7 µM; AID 1306, 2008;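 active = activation above the mean of solvent-only control wells plus 3 SD, set per campaign, cut at about 130% in these data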;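 also: TNF-alpha given at a submaximal dose yielding about 80% of full reporter signal; values are well signal over median control so 100% means no change and 0% no light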
STAT3 act STAT1c: STAT3 reporter activation by STAT1 hits, confirmation, counter-screen for STAT1 activator project, U3A cells, luciferase, luminescence; shares compounds with STAT1 act; IL-6; cells lack STAT1; 100 = IL-6 alone, no compound effect; activation (% of control), % at 5.7 µM; 1,200 tested, 46% active;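 active = activation above the solvent-only control well mean plus 3 SD, set per plate batch, cut at about 110% in these data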;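 also: 0% = no luminescence and 100% = median IL-6 plus DMSO wells; higher means more STAT3 reporter activation so hits are non-selective activators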
Numbers without * were called inactive; · = not tested or not shown.

SMILES	STAT1 act	STAT3 inh	NF-kB expr up	APP 5'UTR act	STAT3 activator	STAT1 inh	STAT1 activ conf	NFkB act	STAT3 act STAT1c
CC1=CN2C(=N)/C(=C/c3ccco3)C(=O)N=C2S1	206.0*	-20.4	7.7*	136.4*	117.7	-118.4	310.1*	166.6*	119.8*
N#C/C(=C\c1cccs1)C(=O)Nc1nccs1	206.7*	-10.0	4.08*	53.6	113.2	-116.8	229.3*	150.3*	113.8*
COCCCN=Cc1c(C)[nH]n(-c2ccc(Br)c(C)c2)c1=O	165.1*	28.6	2.69	147.0*	78.4	-73.6	249.5*	121.5	80.3
Cc1nc(CSc2ccccc2)cc(=O)[nH]1	89.0	18.0	1.07	4.3	88.2	11.6	·	·	·
O=C(O)c1ccc(Sc2nnnn2-c2ccccc2)c([N+](=O)[O-])c1	94.5	-6.6	0.99	5.3	105.5	6.0	·	·	·
CCOc1ccc(NC(=O)C(CC(=O)O)Cc2ccccc2)cc1 (stereo unspecified)	101.0	3.4	1.12	17.3	97.1	-1.0	·	·	·
COC(=O)Nc1nc(-c2ccccc2)c(C(=O)c2ccc(Cl)cc2)s1	100.2	5.0	1.38	-9.4	96.1	-0.2	·	·	·
COC(=O)c1ccc(CSc2nnc(NC(=O)C3CC(=O)N(Cc4ccc(C)cc4)C3)s2)cc1 (stereo unspecified)	105.7	-0.3	1.18	-3.1	98.3	-3.6	·	·	·
Cc1ccc(C2(C)NC(=O)N(CC(=O)Nc3ccc4c(c3)OCO4)C2=O)cc1 (stereo unspecified)	87.4	3.9	0.81	-6.4	102.1	14.1	·	·	·
O=C(N/N=C/c1ccccc1F)c1csc2c1CCCC2	156.9*	37.5	4.04*	33.2	71.4	-62.2	217.3*	120.3	105.4

Screening results deposited in PubChem BioAssay by several laboratories.
